Assay results reported in the EternaBench riboswitch data.

Tested on: MS2 coat protein
Assay: apparent Kd, MS2 coat protein; higher = weaker binding; RNA-MaP array
Procedure, shortened: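 Designed RNAs were transcribed in place on an Illumina sequencing chip from sequenced DNA templates. At room temperature and with or without input ligand, they were incubated with fluorescently labeled MS2 coat protein from 1.5 nM to 3 μM, for 0.8–1.5 h at the lowest and 10–20 min at the highest concentrations. Apparent Kd is the median of the binding-curve fits made per cluster, with designs measured on fewer than 10 clusters excluded.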

[1] = designed as: OFF switch for flavin mononucleotide, no ligand
[2] = ligand present: flavin mononucleotide, designed as: OFF switch for flavin mononucleotide
[3] = designed as: ON switch for theophylline, no ligand
[4] = ligand present: theophylline, designed as: ON switch for theophylline
[5] = designed as: ON switch for flavin mononucleotide, no ligand
[6] = ligand present: flavin mononucleotide, designed as: ON switch for flavin mononucleotide
[7] = designed as: ON switch for tryptophan, no ligand
[8] = ligand present: tryptophan, designed as: ON switch for tryptophan
[9] = designed as: OFF switch for tryptophan, no ligand
[10] = ligand present: tryptophan, designed as: OFF switch for tryptophan
[11] = designed as: OFF switch for theophylline, no ligand
[12] = ligand present: theophylline, designed as: OFF switch for theophylline

AGCAUCGCAGGAUAUACAUGAGGAUCACCCAUGUAAAAUAACAAACUUGAACCUGCAAGUAGAAGGGCGUAACG
apparent Kd [1]: 8.31 nM
apparent Kd [2]: 7.87 nM

GUAAGACAUGAGGAUCACCCAUGUGUCGAUACCAGCCCUGCCUCUGGCCCUUGGCAGCGACUCGCACACCUCGCACUGCACAAGU
apparent Kd [3]: 54.9 nM
apparent Kd [4]: 73.2 nM

UUUACGAACGUGGAAAUACAUGAGGAUCACCCAUGUCAAUUGUAGGAUAUCCGGCUCAAAGAAAUGGAGAAGGACAACGACUCC
apparent Kd [5]: 13.4 nM
apparent Kd [6]: 12.7 nM

GGGCGACUAGGAUAUACAGGAAGUUAAUGAGUGUCAAAGAAACAUGAGGAUCACCCAUGUAGAAGGAGUGCUAU
apparent Kd [1]: 11.2 nM
apparent Kd [2]: 12.6 nM

ACCUGGCGGCAGAAGGCCCGCGAUUAACGUAAGGGAGGAUAUGCAUUGUGCGGUGGGACAUGAGGAUCACCCAUGUGCAGCCAG
apparent Kd [1]: 672 nM
apparent Kd [2]: 409 nM

AUCACCUUCAAGAAGGUCCCAUACAUGAGGAUCACCCAUGUAAACAAAAUAAUAUGAAAUAAAAGGAAGGAUAUUGAACCAUGA
apparent Kd [5]: 55.1 nM
apparent Kd [6]: 30.3 nM

GGAGGCCUUAGGGAUACCAGCUAAGUUGAGUACAUGAGGAUCACCCAUGUGUUCCCAGAGAGCCCUUGGCAGCCCUCAUCCGUUC
apparent Kd [3]: 11.6 nM
apparent Kd [4]: 10.8 nM

AUAGUGCGGCUGAAGGAUAUGGAACCCGCGACAUGAGGAUCACCCAUGUACUUAAGCGACAUUUGCCAGAAGGUCAAGCAUUCCAU
apparent Kd [5]: 13.3 nM
apparent Kd [6]: 11.2 nM

AUACCAACGGUCAGGAUAUAGGUAACAAGGAAAGACUAGAAGGGACAUGAGGAUCACCCAUGUUUUAACAUGAU
apparent Kd [1]: 7.28 nM
apparent Kd [2]: 6.89 nM

UCCACGGACCAAGGAUAUCCACAGUGAACCAGAGGAGAAGGUGGGAAUUACAUGAGGAUCACCCAUGUACGGGAUCUCCUGUAU
apparent Kd [5]: 47.5 nM
apparent Kd [6]: 41.7 nM

GAAGACAUGAGGAUCACCCAUGUUACACACCGAGGACCGGUACGGCCGCCACUCGUAGGCCCUCGGCUCACCUGAGAUCCGCAUC
apparent Kd [7]: 23.8 nM
apparent Kd [8]: 22.6 nM

UAAGCACAUGAGGAUCACCCAUGUAAGGAUAUCCGAUCAUGCAAUCCGGAGAUCACAAGGAGAAGGUACAUGCA
apparent Kd [1]: 29.6 nM
apparent Kd [2]: 33.3 nM

GGAAUGUCGUAGGAUAUAUGAUCUGUAAGGUAGAUAGAAGGACGAACAUGAGGAUCACCCAUGUGGAGGAUGUU
apparent Kd [1]: 15.5 nM
apparent Kd [2]: 27.5 nM

GCGGAACAUGAGGAUCACCCAUGUCAGGAUAUACGCACGGAGUAGGAGGAGGCCUAUGGUAGAAGGGACAGUGA
apparent Kd [1]: 10.8 nM
apparent Kd [2]: 10.2 nM

AUCAAUGAUCGACAUGAGGAUCACCCAUGUGCUUGGCGACUAAGAAGGGCCAGGCCACCAAGGCGGCAGGAUAUUAGUAGGACC
apparent Kd [1]: 84.2 nM
apparent Kd [2]: 24.3 nM

AGAUUUUGCCAAGGAUAUUCGAUGCAUCAUGACAUGAGGAUCACCCAUGUAUAACGACUUGGGCUGAAGAAGGUGGACCAAGCU
apparent Kd [1]: 11.8 nM
apparent Kd [2]: 12 nM

AUUUCAAACAUGAGGAUCACCCAUGUCAAGUUUGAGCAACUAAGAAGGUCAGAUCCAUAAGCACUGAAGGAUAUUAAGAGGUAC
apparent Kd [1]: 31.8 nM
apparent Kd [2]: 22 nM

GCACAACAUGAGGAUCACCCAUGUCGAGAUACCAGAACAUAUAUAUUCCCUUGGCAGCUCACACCUUUAAUGUAAAAUUCUUUGG
apparent Kd [3]: 12.7 nM
apparent Kd [4]: 14.5 nM

UCUCAUCAGUAGAAGGGCAGACCCUAACAAGGUGCAGGAUAUACUCUAAGUCCUACAUGAGGAUCACCCAUGUCAUAUAUCGGG
apparent Kd [1]: 323 nM
apparent Kd [2]: 196 nM

AUCAUAAGAGUAGGAUAUCGACAUGAGGAUCACCCAUGUACCUUGGAUGACCGCUAAUGGUUUAUCGAGAAGGACUUUUCCUCC
apparent Kd [1]: 8.2 nM
apparent Kd [2]: 10.2 nM

GAUCUGUGAGGAUAUUGUUAGAGCAUUCAACCAUCGAAUGCCAAGAAGGCACAUGAGGAUCACCCAUGUAGACA
apparent Kd [1]: 7.9 nM
apparent Kd [2]: 10.4 nM

AGUGUAUACAAGAAGGAACAUGGACUAGGAUUGUUAGGAUAUUGCAUAAACAUGAGGAUCACCCAUGUGCGACACGCCCACAUC
apparent Kd [5]: 35.4 nM
apparent Kd [6]: 21.7 nM

CGUGAUACUGGUAUACUCUGAAGAUCAAUUCGAGGACCGGUACGGCCGCCACUCGUUAGUAGACAUGAGGAUCACCCAUGUUAGU
apparent Kd [9]: 20 nM
apparent Kd [10]: 22.5 nM

GUGAUACAUGAGGAUCACCCAUGUUAAGGUCUUGCAGGAUAUCCAGAACUCGAGAUAGAUGGAGAAGGGCAUGCAU
apparent Kd [5]: 12.6 nM
apparent Kd [6]: 9.76 nM

GUAUCGGUUGAGAAGGCGGCGGAGACAUAACUUGGUCCCAACAUGAGGAUCACCCAUGUUAAAUCCGAGGAUAUCAACAAAGCC
apparent Kd [1]: 6.84 nM
apparent Kd [2]: 18.9 nM

GAGUACUGGUUAGGGAGAAAUACAUGAGGAUCACCCAUGUCCAGAAGGAUUCAGUAAGUGCCGGAAUAGGAUAUGGAACUAAAA
apparent Kd [5]: 246 nM
apparent Kd [6]: 105 nM

AGUACAAUAUUAGGAUAUUGACAAAACAUGAGGAUCACCCAUGUAAGGCAAGUGCAAGGGAGAGUCAAGAAGGAAAACUGAGUU
apparent Kd [5]: 38.4 nM
apparent Kd [6]: 30 nM

UAGAUCCCAGUCAGGAUAUCCAGGGAGAAUAGGAGGGAGAAGGGACAUGAGGAUCACCCAUGUAUGCGACUACC
apparent Kd [1]: 7.91 nM
apparent Kd [2]: 8.92 nM

AAUAUUAACGUCAGGAUAUGCCAUUCCCGUUGGCGGCAGAAGGGACAUGAGGAUCACCCAUGUGAAAACGUCAC
apparent Kd [1]: 16.9 nM
apparent Kd [2]: 25.6 nM

AGCUCGACUCGCAGCUGGAUGCCCGCUUGCCGAGGACCGGUACGGCCGCCACUCGUCACUCGACAUGAGGAUCACCCAUGUGAUA
apparent Kd [9]: 88.3 nM
apparent Kd [10]: 45.6 nM

CAACCACACAUAAGGCAAGGACAUGAGGAUCACCCAUGUGGUAGAAGGCAUCCUAAUGCGGACGAUGAGGAUAUACGACGUGCA
apparent Kd [1]: 75.5 nM
apparent Kd [2]: 50 nM

GUAUAUACAUAGGAUAUGUCGGCCGGUUAUGCAACAGAAGGAUGUACAUGAGGAUCACCCAUGUCAAUUGGGAG
apparent Kd [1]: 74.6 nM
apparent Kd [2]: 220 nM

GGCGGGAGAAUAGGAUAUUCCGGUAAUCGACAUGAGGAUCACCCAUGUACCGUUCAACCGAUACCGAAGAAGGAUUAUAAGCCU
apparent Kd [5]: 16.6 nM
apparent Kd [6]: 13.8 nM

AAAAUUCUAGUGAGGAUAUGGUACGUUGUAGUAAGCCAGAAGGCACAUGAGGAUCACCCAUGUAUAAUGGACGA
apparent Kd [1]: 31.1 nM
apparent Kd [2]: 148 nM

GAACCGUUUGAGAAGGUACACAUUCAGGUCGGUACUGGACAUGAGGAUCACCCAUGUGCCGGUGGUAAGGAUAUCAGAUGAGCU
apparent Kd [1]: 10.5 nM
apparent Kd [2]: 10.4 nM

GUAUUCAUGACGGCCGCCACUGCAAGCCUCCUCAUGGCAGAUUGACAUGAGGAUCACCCAUGUCUCAGGACCGGGUCUGGCAUCC
apparent Kd [7]: 188 nM
apparent Kd [8]: 171 nM

CAUACGCCGCAGAAGGAAGGACAGACAUGAGGAUCACCCAUGUACACCGGUUUAUUGGGUGCACCUUAGGAUAUGCAAAAGAAC
apparent Kd [5]: 268 nM
apparent Kd [6]: 132 nM

AUAACACAUGAGGAUCACCCAUGUAAGGAUACCAGUUUCUGAUUAAACCCUUGGCAGCCUAGAGAUAGUCAUGUAAUAACGGCGA
apparent Kd [3]: 11.9 nM
apparent Kd [4]: 19 nM

GGCGACAUGAGGAUCACCCAUGUGACACCUCGAGGACCGGUACGGCCGCCACUCGUAACCUGCACUAUAGCUACCACGAUUAGCC
apparent Kd [7]: 193 nM
apparent Kd [8]: 42.4 nM

CAGGGAAGAUGAGGAUAUCAUAGGAGGAUAUGUCGACACAUGAGGAUCACCCAUGUCGCUUACGUUGAGAAGGCAUUGACGUGU
apparent Kd [1]: 13.2 nM
apparent Kd [2]: 11.3 nM

UAAUACCAUACAGGAUAUACUUAGCCCAAAACAUGAGGAUCACCCAUGUAUUGGAGUCCUCGGCGGUAGAAGGGUACAGAAAGA
apparent Kd [1]: 19.5 nM
apparent Kd [2]: 16.4 nM

GUGUUACAUGAGGAUCACCCAUGUGUCUGAUGUCAAGGAUAUGACUCUUCCUUCACAAAGUCAGAAGGUGAUAUCA
apparent Kd [5]: 66.2 nM
apparent Kd [6]: 12.8 nM

CGUUGACAUGAGGAUCACCCAUGUUCCCUAGCCACAGGAUAUCGACGCGUGCUCGCUAGACGAGAAGGGUGGUAAA
apparent Kd [5]: 30.4 nM
apparent Kd [6]: 11.7 nM

ACCGAGGCAAUGGAUACCAGUGCGCCACAAUCGUGCUUCAACAUGAGGAUCACCCAUGUGCACCCUUGGCAGCCAACGGGCUCAU
apparent Kd [11]: 21.9 nM
apparent Kd [12]: 19.9 nM

AAAGAUUCCUGAACGCCGCAUACCGAUGAUACCAGCCAACGGAAAGGCCCUUGGCAGCAUUAAACAUGAGGAUCACCCAUGUCUA
apparent Kd [11]: 11.8 nM
apparent Kd [12]: 13.9 nM

AAGACGGUUCAGAAGGUCUCUAAGCAGGUUACAGAAGGAUAUGAUGCGGACACAUGAGGAUCACCCAUGUUCUAGGGUACCCUA
apparent Kd [5]: 22.1 nM
apparent Kd [6]: 19 nM

GAACAUGAGGAUCACCCAUGUGCUAUUGGGAAUCGCGCUACAUAGGAUAUAGAGGCGACUGUACUCUAGAAGGAUGCUAGUUUC
apparent Kd [1]: 38.3 nM
apparent Kd [2]: 37.8 nM
